We go through 1 molecule from ChEMBL document CHEMBL3352586, “Pyridyl benzamides as a novel class of potent inhibitors for the kinetoplastid Trypanosoma brucei” (J Med Chem, 2014).

Data set [1] concerns Liver microsome. Description: Drug metabolism in human liver microsomes assessed as M+32 formation at 1 uM after 60 mins by LC-MS analysis in presence of NADPH/UDPGA. It counts as ADME. The following applies: 1 h. (In general: Liver microsomes are vesicles of endoplasmic reticulum, rich in cytochrome P450 enzymes.)
A short description of data set [2]: Plasma protein binding in human […] by chromatographic method. Type of data set: ADME, cell-free. The following applies: read-out: PPB (converted). In a few lines: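 Human plasma protein binding was estimated by a chromatographic method.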
Data set [3] deals with Liver microsome. Description: Drug metabolism in human liver microsomes assessed as M+16(I) formation at 10 uM after 60 mins by LC-MS analysis in presence of NADPH. The note with it: 1 h.
The subject of data set [4] is Liver microsome. The experiment in a line: Drug metabolism in human liver microsomes assessed as M-2 formation at 10 uM after 60 mins by LC-MS analysis in presence of NADPH. The following applies: 1 h.
The subject of data set [5] is Liver microsome. The experiment in a line: Drug metabolism in human liver microsomes at 1 uM after 60 mins in absence of NADPH/UDPGA by LC-MS analysis. Type of data set: ADME. The following applies: 1 h.
The subject of data set [6] is Liver microsome. The experiment in a line: Drug metabolism in human liver microsomes assessed as M+16(II) formation at 1 uM after 60 mins by LC-MS analysis in presence of NADPH/UDPGA. The following applies: 1 h. Type of data set: ADME.
The nature of data set [7]: Kinetic solubility of the compound at 10 mg/ml at pH 2 by nephelometry. The following applies: buffer, read-out: Kinetic_solubility. It counts as physicochemical. The procedure, abridged: (§1)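 Kinetic solubility was read by nephelometry at pH 2 and pH 6.5 and reported as μg/mL ranges.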
The test system of data set [8] is Liver microsome. Description: Drug metabolism in human liver microsomes assessed as M+16(II) formation at 10 uM after 60 mins by LC-MS analysis in presence of NADPH. The note with it: 1 h.
The subject of data set [9] is Trypanosoma brucei brucei. Description: Antimicrobial activity against bloodstream form of Trypanosoma brucei brucei 427 at 10 uM after 48 hrs by alamar blue assay. Type of data set: functional. The following applies: Trypanosoma brucei, 427, 48 h. A general note: Alamar Blue is a resazurin reagent that responds to reducing activity.
Data set [10] is described as follows: Partition coefficient, log D of the compound at pH 7.4 by HPLC method. It counts as physicochemical. The note with it: octanol/water. The procedure, abridged: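 Distribution coefficient at pH 7.4 was measured chromatographically.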
Data set [11] deals with Liver microsome. The experiment in a line: Intrinsic clearance in human liver microsomes at 1 uM after 60 mins by LC-MS analysis. Type of data set: ADME. The following applies: 1 h. The procedure, abridged:
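In vitro intrinsic clearance was measured in human liver microsomes and expressed per mg protein. A hepatic extraction ratio (E_H) was predicted from the in vitro data.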

Data set [12] in a line: Kinetic solubility of the compound at 10 mg/ml at pH 6.5 by nephelometry. It counts as physicochemical. The note with it: buffer, read-out: Kinetic_solubility. In a few lines:
as §1

The subject of data set [13] is Liver microsome. The experiment in a line: Drug metabolism in human liver microsomes assessed as M+32 formation at 10 uM after 60 mins by LC-MS analysis in presence of NADPH. The note with it: 1 h.

Converted amounts (≈) assume the structure as drawn.

Broadly, the inhibition is the share of the control response that was lost under treatment. The low end stands for little suppression, the high end for strong suppression. By logD is commonly meant lipophilicity at a set pH, counting ionised and neutral species. The low end stands for a more hydrophilic compound, the high end for a more lipophilic compound.

For `Cc1ccccc1C(=O)Nc1ccc(F)cn1`, the Drug metabolism entry is “metabolite_detected” in the data set on Liver microsome [1]; “metabolite_detected” in the data set with Liver microsome [3]; “metabolite_detected” in the data set on Liver microsome [4]; “metabolite_notdetected” with Liver microsome [5]; “metabolite_detected” in the data set on Liver microsome [6]; “metabolite_detected” in the data set on Liver microsome [8]. In addition, the Drug metabolism entry in the data set on Liver microsome [13] is recorded as “metabolite_detected”. Also, the fraction unbound in [2] is 0.44. Besides, the solubility kinetic in data set [7] and in data set [12] was 25 µg/mL (≈ 109 µM) each time. In [9], this molecule had an inhibition at 10 µM of 33%. In data set [10], this molecule had a logD of 2.7. This molecule also returned a CLint in the data set with Liver microsome [11] of 43 µL/min/mg.
